The values below come from PubChem BioAssay AID540295 (The Scripps Research Institute Molecular Screening Center, 2011).

The structures appear in SMILES notation. Among all 360,000 compounds or so, about 1,700 (0.47%) were called active.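 How the source made its calls: active means inhibition above its plate's cutoff, the mean of tested wells on that plate plus 3 SD (cut at about 29% in these data); inactive means the rest.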 The entries come from a sample that favours actives as a whole.

Melanocortin receptor 4 (Homo sapiens), sequence (P32245 whole entry, looked up): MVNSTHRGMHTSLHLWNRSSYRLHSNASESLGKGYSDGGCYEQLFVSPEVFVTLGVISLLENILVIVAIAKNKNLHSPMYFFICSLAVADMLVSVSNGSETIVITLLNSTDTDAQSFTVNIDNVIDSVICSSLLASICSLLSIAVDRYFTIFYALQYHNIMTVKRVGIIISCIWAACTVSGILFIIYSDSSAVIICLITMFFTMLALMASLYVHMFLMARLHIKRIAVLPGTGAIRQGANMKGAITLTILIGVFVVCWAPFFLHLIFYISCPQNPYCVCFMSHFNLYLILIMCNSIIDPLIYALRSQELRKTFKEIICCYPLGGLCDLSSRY

This experiment concerns the target Melanocortin receptor 4 (Homo sapiens) (UniProt P32245). In words: blockers of MC4R Gs-cAMP response – cell-based, TR-FRET, antagonist arm of biased-ligand search, primary screen (AID 540295).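 Further: 0% = Melanotan II alone and 100% = Melanotan II plus saturating MCL0020.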 The conditions noted are these: MC4R-expressing cells, MTII-stimulated cAMP, LANCE TR-FRET; at 6.5 µM; active compounds read high. In short, it runs like this: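 material = U2OS cells stably expressing human melanocortin 4 receptor (MC4R) | also added = Melanotan II challenge | dosing = single nominal compound dose of 6.5 µM | detection = TR-FRET with Eu-cAMP and labeled anti-cAMP, 671 nm | replication = singlicate | timing = compound 30 min, challenge 1 h, detection 1 h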
(In general: TR-FRET usually uses a lanthanide donor and a delayed reading to cut background.)
What is called inhibition is the drop in the measured response relative to a control, in per cent. Turning to `CN(C)C(CNC(=O)CCCOc1ccccc1)c1ccco1` (stereo unspecified), the inhibition is 29.7% (active).

As for `CCNC(=O)CCc1nc(-c2ccc(C(C)(C)C)cc2)no1`, the inhibition was 9.83% (inactive).

As for `O=C1CCC([N+](=O)[O-])C(c2ccccc2Br)N1` (stereo unspecified), the inhibition is 25.1% (inactive).

`CN(C)/C=C(/C(=O)c1ccc(F)cc1)S(=O)(=O)c1ccc(F)cc1`: the inhibition is -0.11% (inactive).

As to `O=C(NCCc1c[nH]c2ccccc12)c1cc2ccccc2oc1=O`, the inhibition is -0.76% (inactive).

With `CCOC(=O)CSc1nc(C)c(Oc2ccc(Cl)cc2Cl)c(=O)[nH]1`, the inhibition was 5.59% (inactive).

As for `Cc1cc(-n2cnc(-c3cn(C)nc3C)n2)no1`, the inhibition was 3.28% (inactive).

As to `CN(CC(=O)NCC(c1ccccc1)N1CCCC1)S(=O)(=O)c1ccc(Cl)cc1` (stereo unspecified), the inhibition is -2.78% (inactive).

For the compound `C#Cc1cc(N2CCN(C(=O)c3ccoc3)CC2)n2nc(-c3cccc(Cl)c3)cc2n1`, the inhibition is 32.1% (active).

Consider `COc1ccc(C(=O)N2CCCCC2c2cc(C(=O)Nc3ccc(F)c(Cl)c3)no2)cc1` (stereo unspecified), for which the inhibition is 16.2% (inactive).

As to `COc1cccc(OC)c1C(=O)Nc1c(C(=O)N2CCN(c3ccccn3)CC2)oc2ccccc12`, the inhibition was 36.6% (active).

In the case of `CC(C)c1ccc(NC(=O)CCN2C(=O)c3ccc([N+](=O)[O-])cc3C2=O)cc1`, the inhibition is 7.45% (inactive).

For `NCCCNC(=S)NCCCN(Cc1ccc(Cl)cc1)c1ccc(Br)cn1`, the inhibition was 3.71% (inactive).

Consider `N#CC1=C(N)Oc2[nH]c(=S)[nH]c(=O)c2C12C(=O)Nc1ccccc12` (stereo unspecified), for which the inhibition was -0.32% (inactive).

Regarding `Cc1cccc(CN2CCC(CNC(=O)Nc3ccc(F)c(Cl)c3)CC2)c1`, the inhibition is 1.8% (inactive).

For `CC(=O)C1(C)N(O)C(C)(C)C(c2cccs2)=[N+]1[O-]` (stereo unspecified), the inhibition was -4.35% (inactive).

In the case of `Cc1ccc(S(=O)(=O)N(C)CC(=O)OCC(=O)N2CC(=O)Nc3ccccc32)cc1`, the inhibition was 33.9% (active).

On to `Cc1ccc(Nc2cc(C)nc3c(C)ccc([N+](=O)[O-])c23)cc1`, for which the inhibition is -5.69% (inactive).

As for `Cc1sc2nc(-c3ccccc3F)oc(=O)c2c1C`, the inhibition was 2.06% (inactive).

Consider `O=C(NCc1cccnc1)c1cc(S(=O)(=O)N2CCOCC2)c(Cl)cc1Cl`, for which the inhibition was 2.73% (inactive).

Turning to `Cc1ccc(NC(=O)C2CC2c2ccccc2)cc1` (stereo unspecified), the inhibition is 0.14% (inactive).

Regarding `Cc1ccc(S(=O)(=O)N(CC(=O)N/N=C/c2ccc(F)cc2)c2cccc3cccnc23)cc1`, the inhibition is 15.1% (inactive).

With `O=C(CN1CCc2ccccc21)NC(c1ccccc1)c1ccccc1`, the inhibition was 1.1% (inactive).

Consider `COc1ccc2sc(-c3ccc(S(C)(=O)=O)cc3)c(C#Cc3cncn3C)c2c1`, for which the inhibition was 12.3% (inactive).

`Cc1cc(C)cc(Oc2c(C(F)(F)F)oc3cc(OCC(=O)O)ccc3c2=O)c1`: the inhibition was -2.27% (inactive).

As for `N#Cc1c(-c2cccs2)nc(SCC(=O)c2ccc(Br)cc2)[nH]c1=O`, the inhibition is 39.6% (active).

`O=C(Nc1nn(Cc2ccccc2F)cc1Br)c1cccs1`: the inhibition is 11.3% (inactive).

In the case of `O=C(c1ccccc1)N1CCN(c2cc(-c3ccccc3)nc3cc(-c4cccc(Cl)c4)nn23)CC1`, the inhibition is 1.52% (inactive).

On to `CCO[C@H]1OC(C(=O)Nc2ccccc2)=C[C@@H](C2CC2)[C@@H]1CCCO`, for which the inhibition was 8.5% (inactive).

As for `CC(=O)Nc1cccc(-c2cc(NC(C)=O)c3ncc(-c4ccccc4)n3c2)c1`, the inhibition was 9.96% (inactive).

`Cc1ccc(NC(=O)COC(=O)C2CC2)cc1S(=O)(=O)N1CCOCC1`: the inhibition was 5.97% (inactive).

In the case of `CC(=O)c1ccc(S(=O)(=O)Nc2ccc(-c3ccc4nncn4n3)cc2)cc1`, the inhibition was 4.19% (inactive).

`Cc1ccc(NC(=O)c2c(NC(=O)CCC(=O)O)sc3c2CCCCC3)cc1`: the inhibition was 32% (active).

Consider `COc1ccc(C(=O)OCC(=O)NCC2CCCO2)cc1[N+](=O)[O-]` (stereo unspecified), for which the inhibition is 1.35% (inactive).

As to `CC12CCC(=O)C=C1CCC1C2C(O)CC2(C)C1CCC2(O)C(O)CO` (stereo unspecified), the inhibition is 1.23% (inactive).

For the compound `CCOC(=O)c1c(C(C#N)C#N)cc(C)nc1C`, the inhibition is 1.49% (inactive).

Take `Cc1c(CNCCc2ccccc2)c(C(=O)O)c(C)n1-c1ccccc1`: the inhibition is 11.5% (inactive).

On to `COc1ccc(CSc2nc(N3CCOCC3)c3c(c2C#N)CC(C)(C)OC3)cc1`, for which the inhibition was 19% (inactive).

With `O=C(Nc1ccccc1F)c1cc(S(=O)(=O)N2CCCCC2)cs1`, the inhibition is 3.77% (inactive).

Turning to `Cc1nc2ccccc2c(=O)n1NC(=O)c1ccc(Cl)c([N+](=O)[O-])c1`, the inhibition is 49% (active).

Regarding `Cc1ccc(Cl)cc1-c1ccc(/C=N/n2cnnc2)o1`, the inhibition was -0.99% (inactive).

Turning to `COC(=O)c1c(C)[nH]c(C)c1-c1ccc([N+](=O)[O-])cc1`, the inhibition is -0.44% (inactive).

Regarding `O=C(N/N=C\c1ccc(-c2ccc(Cl)c(Cl)c2)o1)C(=O)N1CCCC1`, the inhibition is 4.11% (inactive).

Regarding `COc1ccc(S(=O)(=O)N2CCSCC2)cc1`, the inhibition is 2.98% (inactive).

With `O=C(Nc1nccs1)c1cc(S(=O)(=O)N2CCOCC2)c(Cl)cc1Cl`, the inhibition was 35.1% (active).

Turning to `O=C(N[C@@H](Cc1ccccc1)C(=O)OCc1ccccc1)c1nc[nH]c1C(=O)N[C@@H](Cc1ccccc1)C(=O)OCc1ccccc1`, the inhibition is 10.8% (inactive).

For the compound `CC/C(Cc1ccccc1)=N/NC(=O)CCn1nnc2ccccc21`, the inhibition was 9.16% (inactive).

Consider `Cc1ccc(N(C(=O)c2snc(C(N)=O)c2N)C(C(=O)NCC2CCCO2)c2c[nH]c3ccccc23)cc1` (stereo unspecified), for which the inhibition was 21.4% (inactive).

Turning to `CCCCn1nc(C(=O)N2CCc3ccccc32)c2ccccc2c1=O`, the inhibition was 9.32% (inactive).

Consider `COC(=O)c1ccc(CSc2ccc(S(=O)(=O)N3CCCCC3)cn2)cc1`, for which the inhibition is 0.99% (inactive).

For the compound `CN(C)C(=O)c1cccc(-c2cnc3c(NC=O)cc(-c4ccc(F)cc4)cn23)c1`, the inhibition was -2.24% (inactive).

For the compound `COc1ccc(NC(=O)C2Cc3c(-c4ccc5c(c4)OCO5)ccnc3O2)cn1` (stereo unspecified), the inhibition was -23.9% (inactive).

Take `COc1ccc2oc(N)c(C=O)c(=O)c2c1`: the inhibition was 37.6% (active).

For `CC1(C)C(=O)Nc2ccccc2N1C(=O)COC(=O)Cn1cnc2ccccc2c1=O`, the inhibition was 13.1% (inactive).

For `COc1ccc(NC2CCCN(C(=O)c3ccccc3-c3ncc[nH]3)C2)cc1` (stereo unspecified), the inhibition was 4.61% (inactive).

On to `CCN(C(=O)CSc1ncnc2sccc12)c1c(N)n(Cc2ccccc2)c(=O)[nH]c1=O`, for which the inhibition was -1.83% (inactive).

Regarding `Cc1ccc(S(=O)(=O)N2CCCC2C(=O)NCc2ccco2)cc1` (stereo unspecified), the inhibition was -0.46% (inactive).

For `CSc1nnc(NC(=O)c2nc(S(=O)(=O)Cc3ccc(C)cc3)ncc2Cl)s1`, the inhibition is 44.6% (active).

As to `CC(C)(C)C1CCC(OC(=O)CCC(=O)Nc2ccccc2)CC1` (stereo unspecified), the inhibition was 2.76% (inactive).

`Cc1ccc(NS(=O)(=O)c2ccc(C)c(NC(=O)COc3ccc4ccccc4c3)c2)c(C)c1`: the inhibition is 31.4% (active).

For `CC(OC(=O)C1CC(=O)N(Cc2ccccc2)C1)C(=O)Nc1ccccc1[N+](=O)[O-]` (stereo unspecified), the inhibition was -5.04% (inactive).

`CCOc1ccc(CCNC(=O)CN2C(=O)NC3(CCc4ccccc43)C2=O)cc1OCC` (stereo unspecified): the inhibition is 7.52% (inactive).

Take `COCCCNC(=O)/C(C#N)=C/c1c(N2CCCCCC2)nc2ccccn2c1=O`: the inhibition was 31% (active).

With `c1ccc(-n2cccc2)c(N2CCCCC2)c1`, the inhibition is 4.15% (inactive).

Turning to `Cc1coc2cc3oc(=O)c(CCC(=O)O)c(C)c3cc12`, the inhibition was 4.19% (inactive).

Consider `O=C(COC(=O)Cn1cnc2ccccc2c1=O)NCc1ccccc1Cl`, for which the inhibition was 10.8% (inactive).

As for `CCN(CC)S(=O)(=O)c1ccc(Cl)c(C(=O)NCCN2CCOCC2)c1`, the inhibition was -2.31% (inactive).

As to `CC1(C)C(c2cccs2)=[N+]([O-])C2(CCCCC2=O)N1O` (stereo unspecified), the inhibition was 29.8% (active).

For the compound `Cc1nn(Cc2ccc(F)cc2)c(C)c1NC(=O)c1noc2c1CCc1ccccc1-2`, the inhibition was 10.4% (inactive).

As for `CC(C)Oc1ccc(/C=C(\NC(=O)/C=C/c2ccco2)C(=O)NCCc2nc3ccccc3[nH]2)cc1`, the inhibition was 28.9% (active).

Turning to `Cc1csc(CN(C)C(=O)CC2C(=O)NCCN2CC(C)(C)C)n1` (stereo unspecified), the inhibition was 4.33% (inactive).

As for `COC(=O)c1ccc(COC(=O)c2cnc(Cl)c(Cl)c2)cc1`, the inhibition is 21.5% (inactive).

As for `Cc1cc(-c2csc(N)n2)c(C)n1-c1ccccc1`, the inhibition is 4% (inactive).

Turning to `CCOC(=O)C1(Cc2ccccc2C(F)(F)F)CCN(C(=O)c2cc(C)n(C)n2)CC1`, the inhibition is 5.76% (inactive).

With `O=C1C(Cl)=C(Oc2ccccc2)C(=O)c2ccccc21`, the inhibition was 93.5% (active).

Regarding `O=c1c2cc(Br)ccc2nc(-c2cccc(Cl)c2)n1O`, the inhibition was 2.37% (inactive).

As to `Cc1cc(=O)oc2c3c(cc(OCC(=O)NCc4ccccn4)c12)OC(C)(C)CC3`, the inhibition was -0.73% (inactive).

Regarding `COC(=O)c1sc(-c2ccc(C(C)(C)C)cc2)cc1NC(=O)/C=C/C(=O)O`, the inhibition was 37.3% (active).

On to `Cc1ccc(C)c(OCCC(=O)OCC(=O)c2ccc3c(c2)NC(=O)CO3)c1`, for which the inhibition was 2.21% (inactive).

In the case of `COc1ccc(NS(=O)(=O)c2ccc(C)c(C(=O)NNC(=O)c3csc(N4CCOCC4)n3)c2)cc1`, the inhibition was -2.21% (inactive).

As to `COc1ccc(S(=O)(=O)N(C)CC(=O)NCCCN2CCOCC2)cc1Cl`, the inhibition was 8.85% (inactive).

Take `CCOC(=O)c1cc(C)nc(S(C)(=O)=O)c1C#N`: the inhibition was 38.7% (active).

With `CCc1nnc(NC(=O)[C@@H](NC(=O)c2cccc(C)c2)C(C)C)s1`, the inhibition is 2.22% (inactive).

Regarding `C[C@H]([C@@H](O)[C@@H](O)[C@@H](C)C(C)(C)C)[C@H]1CC[C@H]2C3CC[C@H]4C[C@H](OS(=O)(=O)O)[C@@H](OS(=O)(=O)O)C[C@]4(C)[C@H]3CC[C@]12C` (stereo partly specified), the inhibition was 9.52% (inactive).

Turning to `N#C/C=C1\Sc2ccccc2C(=O)N1CC(=O)N1CCN(S(=O)(=O)c2ccccc2)CC1`, the inhibition is 33.4% (active).

For the compound `COc1ccc(S(=O)(=O)NC(=O)C2(C)CCN2C(=O)c2ccccc2CCc2ccccc2)cc1` (stereo unspecified), the inhibition is -3.11% (inactive).

With `Cc1c(Cl)cccc1NC(=O)[C@@]1(CC(=O)O)CC(/C=C/c2ccccc2)=NO1`, the inhibition is 38.9% (active).

Turning to `Cc1nnc(N/N=C/c2ccccn2)[nH]c1=O`, the inhibition was -1.07% (inactive).

For `O=C(c1ccc(Cl)c(S(=O)(=O)N2CCCCCC2)c1)N1CCN(c2ccc(O)cc2)CC1`, the inhibition was -1.58% (inactive).

For `Cc1ccc2c(cnn2C(=O)CCC(=O)NC2CCCC2)c1`, the inhibition is -3.58% (inactive).

On to `Cc1c(Cl)cccc1NC(=S)NCC(O)c1ccccc1` (stereo unspecified), for which the inhibition is 3.92% (inactive).
